Test results taken from ChEMBL document CHEMBL4371071, “Muscarinic agonist, (±)-quinuclidin-3-yl-(4-fluorophenethyl)(phenyl)carbamate: High affinity, but low subtype selectivity for human M1 - M5 muscarinic acetylcholine receptors” (Bioorg Med Chem Lett, 2019).

Molecular target: T1, Muscarinic acetylcholine receptor M5 (Homo sapiens, UniProt P08912)
T1 sequence (P08912 whole entry): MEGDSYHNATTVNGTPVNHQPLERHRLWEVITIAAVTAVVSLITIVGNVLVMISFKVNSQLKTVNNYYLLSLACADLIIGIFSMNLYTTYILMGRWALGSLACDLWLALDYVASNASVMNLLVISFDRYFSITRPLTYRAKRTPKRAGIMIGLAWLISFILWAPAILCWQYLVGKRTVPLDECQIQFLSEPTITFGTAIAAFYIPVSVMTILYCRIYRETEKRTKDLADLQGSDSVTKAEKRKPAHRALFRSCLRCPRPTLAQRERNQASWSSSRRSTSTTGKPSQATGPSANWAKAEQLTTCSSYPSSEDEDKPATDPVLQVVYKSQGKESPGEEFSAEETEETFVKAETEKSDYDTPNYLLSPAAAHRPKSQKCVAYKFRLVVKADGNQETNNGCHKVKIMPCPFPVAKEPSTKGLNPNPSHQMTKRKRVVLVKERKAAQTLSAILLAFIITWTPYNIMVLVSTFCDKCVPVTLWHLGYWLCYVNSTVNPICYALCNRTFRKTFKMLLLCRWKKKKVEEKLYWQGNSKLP
Test: Displacement of [3H]NMS from human M5 AChR expressed in CHO cell membranes after 1 to 2 hrs by liquid scintillation spectrometry method
Conditions: not given
Procedure, shortened: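 CHO membranes expressing human M5 (10 µg protein/well) with 0.3 nM [3H]NMS and analog (1 nM–100 µM) in 50 mM Tris-HCl pH 7.4, 2 h at 25 °C. Filtered on GF/B, counted by scintillation. IC50 converted to Ki; three independent experiments in duplicate.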

Compound	Ki
COc1ccc(CCN(C(=O)OC2CCCN(C)C2)c2ccccc2)cc1OC (stereo not given)	4490 nM
COc1ccc(COC(=O)N(c2ccccc2)C2CN3CCC2CC3)cc1F (stereo not given)	40 nM
O=C(OCCc1ccccc1)N(c1ccccc1)C1CN2CCC1CC2 (stereo not given)	260 nM
COc1ccc(CCN(C(=O)OC2CCCN(C)C2)c2ccccc2)cc1 (stereo not given)	1050 nM
O=C(OCCCc1ccccc1)N(c1ccccc1)C1CN2CCC1CC2 (stereo not given)	260 nM
O=C(OCCCc1ccc(F)c(F)c1)N(c1ccccc1)C1CN2CCC1CC2 (stereo not given)	100 nM

Molecular target: T2, Muscarinic acetylcholine receptor M2 (Homo sapiens) (UniProt P08172)
T2 sequence (whole entry): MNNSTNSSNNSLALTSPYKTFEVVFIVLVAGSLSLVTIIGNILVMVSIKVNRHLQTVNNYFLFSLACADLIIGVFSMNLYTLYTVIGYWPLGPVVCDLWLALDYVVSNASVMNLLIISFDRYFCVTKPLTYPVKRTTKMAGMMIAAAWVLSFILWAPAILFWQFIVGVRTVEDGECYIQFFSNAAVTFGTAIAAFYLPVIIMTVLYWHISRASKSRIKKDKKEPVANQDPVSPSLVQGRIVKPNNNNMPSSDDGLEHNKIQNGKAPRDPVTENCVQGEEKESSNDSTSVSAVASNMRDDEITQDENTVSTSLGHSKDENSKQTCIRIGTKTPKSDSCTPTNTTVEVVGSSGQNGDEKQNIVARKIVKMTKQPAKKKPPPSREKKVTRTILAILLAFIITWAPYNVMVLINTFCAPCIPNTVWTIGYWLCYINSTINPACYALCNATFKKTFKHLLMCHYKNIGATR
Test: Displacement of [3H]NMS from human M2 AChR expressed in CHO cell membranes at 100 uM after 1 to 2 hrs by liquid scintillation spectrometry method relative to control
Conditions: not given
Procedure, shortened: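 CHO membranes expressing the human subtype (20 µg protein/well) with 0.3 nM [3H]NMS and analog (1 nM–100 µM) in 50 mM Tris-HCl pH 7.4, 2 h at 25 °C. Filtered on GF/B, washed, counted by scintillation. IC50 taken from curves to give Ki; three independent experiments in duplicate.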

Compound	Imax
COc1ccc(COC(=O)N(c2ccccc2)C2CN3CCC2CC3)cc1F (stereo not given)	98.8%

Molecular target: T3, Muscarinic acetylcholine receptor M1 (Homo sapiens, UniProt P11229)
T3 sequence (P11229 whole entry): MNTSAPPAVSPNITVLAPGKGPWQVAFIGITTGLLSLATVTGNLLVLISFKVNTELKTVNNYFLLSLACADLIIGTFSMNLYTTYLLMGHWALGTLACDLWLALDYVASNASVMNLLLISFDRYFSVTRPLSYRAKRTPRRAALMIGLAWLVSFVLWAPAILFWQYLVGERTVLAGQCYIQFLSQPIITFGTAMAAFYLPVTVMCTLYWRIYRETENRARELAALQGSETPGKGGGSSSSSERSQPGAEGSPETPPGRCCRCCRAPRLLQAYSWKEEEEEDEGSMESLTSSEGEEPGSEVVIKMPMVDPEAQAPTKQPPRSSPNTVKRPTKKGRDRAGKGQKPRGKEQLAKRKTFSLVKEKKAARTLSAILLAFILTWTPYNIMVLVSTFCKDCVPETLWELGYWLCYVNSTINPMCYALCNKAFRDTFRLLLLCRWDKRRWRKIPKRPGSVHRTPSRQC
Test: Displacement of [3H]NMS from human M1 AChR expressed in CHO cell membranes after 1 to 2 hrs by liquid scintillation spectrometry method
Assay type: cell-based
Conditions: not given

Compound	Ki
COc1ccc(CCN(C(=O)OC2CCCN(C)C2)c2ccccc2)cc1OC (stereo not given)	4300 nM
COc1ccc(COC(=O)N(c2ccccc2)C2CN3CCC2CC3)cc1F (stereo not given)	70 nM
O=C(OCCc1ccccc1)N(c1ccccc1)C1CN2CCC1CC2 (stereo not given)	790 nM
COc1ccc(CCN(C(=O)OC2CCCN(C)C2)c2ccccc2)cc1 (stereo not given)	690 nM
O=C(OCCCc1ccccc1)N(c1ccccc1)C1CN2CCC1CC2 (stereo not given)	780 nM
O=C(OCCCc1ccc(F)c(F)c1)N(c1ccccc1)C1CN2CCC1CC2 (stereo not given)	300 nM

Molecular target: T4, Muscarinic acetylcholine receptor M3 (Homo sapiens, UniProt P20309)
Test: Displacement of [3H]NMS from human M3 AChR expressed in CHO cell membranes after 1 to 2 hrs by liquid scintillation spectrometry method
Assay type: cell-based
Conditions: not given
Target sequence in this assay (P20309 whole entry): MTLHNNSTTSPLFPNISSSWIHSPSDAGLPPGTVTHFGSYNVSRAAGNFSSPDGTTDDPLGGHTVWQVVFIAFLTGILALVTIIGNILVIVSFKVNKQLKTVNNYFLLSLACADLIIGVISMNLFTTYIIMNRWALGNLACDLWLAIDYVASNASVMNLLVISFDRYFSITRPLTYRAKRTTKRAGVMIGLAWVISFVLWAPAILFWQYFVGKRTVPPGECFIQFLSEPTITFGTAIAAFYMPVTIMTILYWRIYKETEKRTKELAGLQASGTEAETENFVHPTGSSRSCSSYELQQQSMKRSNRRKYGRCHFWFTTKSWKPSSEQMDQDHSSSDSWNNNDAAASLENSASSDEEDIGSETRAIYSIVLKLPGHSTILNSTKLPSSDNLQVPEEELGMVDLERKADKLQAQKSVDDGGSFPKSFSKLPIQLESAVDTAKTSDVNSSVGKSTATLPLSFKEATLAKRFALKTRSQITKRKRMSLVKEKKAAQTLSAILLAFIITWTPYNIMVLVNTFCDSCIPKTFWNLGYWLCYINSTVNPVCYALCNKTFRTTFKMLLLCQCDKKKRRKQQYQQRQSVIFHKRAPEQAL

Compound	Ki
COc1ccc(CCN(C(=O)OC2CCCN(C)C2)c2ccccc2)cc1OC (stereo not given)	4360 nM
COc1ccc(COC(=O)N(c2ccccc2)C2CN3CCC2CC3)cc1F (stereo not given)	50 nM
O=C(OCCc1ccccc1)N(c1ccccc1)C1CN2CCC1CC2 (stereo not given)	300 nM
COc1ccc(CCN(C(=O)OC2CCCN(C)C2)c2ccccc2)cc1 (stereo not given)	1320 nM
O=C(OCCCc1ccccc1)N(c1ccccc1)C1CN2CCC1CC2 (stereo not given)	550 nM
O=C(OCCCc1ccc(F)c(F)c1)N(c1ccccc1)C1CN2CCC1CC2 (stereo not given)	220 nM

Species on record: Homo sapiens
Test: Selectivity ratio of Ki for displacement of [3H]NMS from human M2 AChR expressed in CHO cell membranes to Ki for displacement of [3H]NMS from human M3 AChR expressed in CHO cell membranes
Conditions: not given

Compound	Ratio Ki
COc1ccc(COC(=O)N(c2ccccc2)C2CN3CCC2CC3)cc1F (stereo not given)	1.8

Species on record: Homo sapiens
Test: Selectivity ratio of Ki for displacement of [3H]NMS from human M1 AChR expressed in CHO cell membranes to Ki for displacement of [3H]NMS from human M5 AChR expressed in CHO cell membranes
Conditions: not given

Compound	Ratio Ki
COc1ccc(CCN(C(=O)OC2CCCN(C)C2)c2ccccc2)cc1OC (stereo not given)	1
COc1ccc(COC(=O)N(c2ccccc2)C2CN3CCC2CC3)cc1F (stereo not given)	1.5
O=C(OCCc1ccccc1)N(c1ccccc1)C1CN2CCC1CC2 (stereo not given)	3
COc1ccc(CCN(C(=O)OC2CCCN(C)C2)c2ccccc2)cc1 (stereo not given)	0.7
O=C(OCCCc1ccccc1)N(c1ccccc1)C1CN2CCC1CC2 (stereo not given)	3
O=C(OCCCc1ccc(F)c(F)c1)N(c1ccccc1)C1CN2CCC1CC2 (stereo not given)	3

Molecular target: T5, Muscarinic acetylcholine receptor M5 (Homo sapiens) (UniProt P08912)
T5 sequence (whole entry): T1 sequence (P08912 whole entry)
Test: Displacement of [3H]NMS from human M5 AChR expressed in CHO cell membranes at 100 uM after 1 to 2 hrs by liquid scintillation spectrometry method relative to control
Conditions: not given
Procedure, shortened: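 CHO membranes expressing human M5 (10 µg protein/well) with 0.3 nM [3H]NMS and analog (1 nM–100 µM) in 50 mM Tris-HCl pH 7.4, 2 h at 25 °C. […] Filtered on GF/B, counted by scintillation. IC50 converted to Ki; three independent experiments in duplicate.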

Compound	Imax
COc1ccc(CCN(C(=O)OC2CCCN(C)C2)c2ccccc2)cc1OC (stereo not given)	89.2%
COc1ccc(COC(=O)N(c2ccccc2)C2CN3CCC2CC3)cc1F (stereo not given)	96.7%
O=C(OCCc1ccccc1)N(c1ccccc1)C1CN2CCC1CC2 (stereo not given)	96.9%
COc1ccc(CCN(C(=O)OC2CCCN(C)C2)c2ccccc2)cc1 (stereo not given)	97.7%
O=C(OCCCc1ccccc1)N(c1ccccc1)C1CN2CCC1CC2 (stereo not given)	95.7%
O=C(OCCCc1ccc(F)c(F)c1)N(c1ccccc1)C1CN2CCC1CC2 (stereo not given)	99.4%

Molecular target: T6, Muscarinic acetylcholine receptor M1 (Homo sapiens) (UniProt P11229)
T6 sequence (whole entry): T3 sequence (P11229 whole entry)
Conditions: CHO, at 100 µM

Compound	Imax
COc1ccc(CCN(C(=O)OC2CCCN(C)C2)c2ccccc2)cc1OC (stereo not given)	94.3%
COc1ccc(COC(=O)N(c2ccccc2)C2CN3CCC2CC3)cc1F (stereo not given)	99.5%
O=C(OCCc1ccccc1)N(c1ccccc1)C1CN2CCC1CC2 (stereo not given)	88.5%
COc1ccc(CCN(C(=O)OC2CCCN(C)C2)c2ccccc2)cc1 (stereo not given)	98.6%
O=C(OCCCc1ccccc1)N(c1ccccc1)C1CN2CCC1CC2 (stereo not given)	99.1%
O=C(OCCCc1ccc(F)c(F)c1)N(c1ccccc1)C1CN2CCC1CC2 (stereo not given)	100%

Molecular target: T7, Muscarinic acetylcholine receptor M2 (Homo sapiens, UniProt P08172)
T7 sequence (P08172 whole entry): T2 sequence (whole entry)
Test: Displacement of [3H]NMS from human M2 AChR expressed in CHO cell membranes after 1 to 2 hrs by liquid scintillation spectrometry method
Conditions: not given
Procedure, shortened: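 CHO membranes expressing the human subtype (20 µg protein/well) with 0.3 nM [3H]NMS and analog (1 nM–100 µM) in 50 mM Tris-HCl pH 7.4, 2 h at 25 °C. […] Filtered on GF/B, washed, counted by scintillation. IC50 taken from curves to give Ki; three independent experiments in duplicate.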

Compound	Ki
COc1ccc(COC(=O)N(c2ccccc2)C2CN3CCC2CC3)cc1F (stereo not given)	100 nM

Molecular target: T4, Muscarinic acetylcholine receptor M3
Conditions: CHO, at 100 µM
Target sequence in this assay (P20309 whole entry, looked up): as the sequence (P20309 whole entry) above

Compound	Imax
COc1ccc(CCN(C(=O)OC2CCCN(C)C2)c2ccccc2)cc1OC (stereo not given)	85.6%
COc1ccc(COC(=O)N(c2ccccc2)C2CN3CCC2CC3)cc1F (stereo not given)	100%
O=C(OCCc1ccccc1)N(c1ccccc1)C1CN2CCC1CC2 (stereo not given)	99.1%
COc1ccc(CCN(C(=O)OC2CCCN(C)C2)c2ccccc2)cc1 (stereo not given)	96.2%
O=C(OCCCc1ccccc1)N(c1ccccc1)C1CN2CCC1CC2 (stereo not given)	98.9%
O=C(OCCCc1ccc(F)c(F)c1)N(c1ccccc1)C1CN2CCC1CC2 (stereo not given)	99.5%
